LMPTP inh = LMPTP (human) inhibition. recombinant LMPTP-A, OMFP fluorogenic substrate, fluorescence intensity. inhibition, % at 20 µM. 360,000 compounds, 0.22% hits. AID 651560;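 active = compounds that cut the enzyme signal by at least half of the control window in the single-dose screen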;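 also: plate controls were DMSO wells with enzyme plus substrate for no effect and substrate without enzyme for full effect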
Target sequence (P24666 whole entry, looked up): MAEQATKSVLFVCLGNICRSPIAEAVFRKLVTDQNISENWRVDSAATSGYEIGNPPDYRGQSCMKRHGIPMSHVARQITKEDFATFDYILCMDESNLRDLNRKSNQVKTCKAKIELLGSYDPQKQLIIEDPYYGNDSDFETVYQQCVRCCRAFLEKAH
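material = LMPTP-A | quantity = 0.625 nM enzyme | reagent = OMFP substrate, 400 µM final | buffer or medium = Bis-Tris pH 6.0, DTT, detergent | detection = endpoint fluorescence intensity from OMFP dephosphorylation | dosing = single 20 µM dose | read-out basis = % inhibition relative to no-enzyme and uninhibited control wells | control set = no-enzyme and uninhibited controls | timing = 50 min at room temperature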
STEP block = STEP (human) phosphatase inhibition | 360,000 compounds, 0.25% hits | P54829 | inhibition, % at 20 µM | recombinant STEP, OMFP fluorogenic substrate, fluorescence;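 active = inhibition at 20 µM, scaled per plate between control wells, above about 37%, limit read from the data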;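 also: 0% = DMSO with enzyme and substrate and 100% = substrate only without enzyme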
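Measure: Control-normalized % inhibition with plate pattern correction | Test system: STEP phosphatase, cell-free reaction | Medium: pH 6.0 Bis-Tris with DTT and Tween 20 | Technique: Fluorescence, 480/540 nm | Times: Reaction 20 min, ambient temperature | Doses: Single compound dose of 20 µM, 1% DMSO final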
SUMO1 PPI mod = alters human SUMO1 binding to SIM partners | 360,000 compounds, 0.33% hits | P63165 | inhibition, % at 20 µM | SUMO1 binding to a labelled peptide, TR-FRET, 1 h; in the data active = inhibition above about 37%
Target sequence (P63165 whole entry, looked up): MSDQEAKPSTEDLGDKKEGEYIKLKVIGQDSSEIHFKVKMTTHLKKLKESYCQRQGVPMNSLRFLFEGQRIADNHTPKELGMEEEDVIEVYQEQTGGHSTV
CASP6 VEID inh = blocks human caspase-6 cleavage activity | P55212 | purified caspase-6, Z-VEID-R110 cleavage fluorescence | inhibition, % at 12.5 µM | 350,000 compounds, 0.53% hits;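 active = mean inhibition across replicates at least about 35%, with every replicate also reaching that limit, limit read from the data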;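 also: 0% = median of neutral control wells and 100% = no fluorescence left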
Target sequence (P55212 24-179 limits assumed): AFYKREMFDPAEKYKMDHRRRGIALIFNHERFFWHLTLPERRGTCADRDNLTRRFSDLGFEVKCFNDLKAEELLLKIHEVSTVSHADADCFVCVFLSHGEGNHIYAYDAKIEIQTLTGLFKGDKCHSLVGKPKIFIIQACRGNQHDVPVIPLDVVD
Target sequence (P55212 194-293 limits assumed): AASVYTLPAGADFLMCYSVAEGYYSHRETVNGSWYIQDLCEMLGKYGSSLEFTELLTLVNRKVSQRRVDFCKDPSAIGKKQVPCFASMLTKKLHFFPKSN
Scp-1 inhibitor = Scp-1 (human) phosphatase inhibition; Recombinant Scp1, phosphopeptide, malachite green phosphate absorbance; inhibition, % at 20 µM; 340,000 compounds, 0.88% hits; AID 493091;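 active = inhibition above about 50% at 20 µM, limit read from the data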;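 also: plate controls were DMSO wells with enzyme for no effect and wells lacking enzyme for full effect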
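Assay system: SCP-1 catalytic fragment, aa 76-261 | Buffer or medium: Tris acetate buffer pH 5.5 with MgCl2 and Tween-20 | Compound: One concentration, 20 µM, with 1.0% DMSO | Also added: Phospho 17-mer peptide substrate | Signal: Absorbance at 630 nm | Incubation: 45 min enzyme reaction at room temperature | Measure: % inhibition of SCP-1 phosphate liberation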
DNMT1 inh = blocks human DNA methyltransferase DNMT1. 360,000 compounds, 0.83% hits. inhibition (reported as % activation of signal), % at 10 µM. P26358. AID 588458. DNMT1 molecular beacon, Hinp1I cleavage, fluorescence; in the data active = inhibition above about 50%
* = called active by the depositor; · = no result shown; ! = repeats disagree. Rows were chosen to be rich in hits. Some 1.7% of all compounds tested hit in one or more screens of this group.

SMILES	LMPTP inh	STEP block	SUMO1 PPI mod	CASP6 VEID inh	Scp-1 inhibitor	DNMT1 inh
CS(=O)(=O)c1ccc(C(=O)OC2CCOC2=O)cc1[N+](=O)[O-] (stereo unspecified)	-1.4	4.8	-25.2	10.2	30.1	67.6*
Cc1ccc(Cn2c(CCNc3nc(-c4ccc(C)cc4)cs3)nc3cc(C(=O)NCCCO)ccc32)cc1	2.0	-0.8	51.9*	0.4	-3.0	-77.8
Nc1ccc(Oc2ncccn2)c(Cl)c1	1.6	-4.9	-14.4	1.7	5.3	0.1
CN(C)C(=O)c1cccc(-c2cccc(-c3nc(C(=O)N4CCCCC4)cc4c3[C@H](CCO)N([S@@](=O)C(C)(C)C)C4)c2)c1	·	·	·	1.4	·	·
CCN1CCN(c2ccc(NC(=O)c3ccccc3F)cc2Cl)CC1	-1.1	-0.8	2.9	-2.1	-2.6	-0.1
CCCc1cc(=O)n2[nH]c(NCc3ccc(OC)c(OC)c3)nc2n1	1.3	-2.1	-0.2	2.5	-8.7	-4.8
COc1cccc(N/C(SC)=C(/C#N)C(N)=O)c1	-0.9	0.7	29.2	·	2.1	-1.5
C[C@H]1CN([C@@H](C)CO)S(=O)(=O)c2ccc(-c3cccnc3)cc2O[C@@H]1CN(C)C(=O)c1cccc(F)c1	·	·	·	7.0	·	·
CC(C)OCCCNc1nc(-c2ccccc2)nc2ccccc12	55.7*	3.2	4.9	-0.4	-1.2	6.5
O=c1c(OC2OC(CO)C(O)C(O)C2OC2OC(CO)C(O)C(O)C2O)c(-c2ccc(O)cc2)oc2cc(O)cc(O)c12 (stereo unspecified)	0.4	-1.1	1.4	45.7*	12.2	4.5
O=C(NNC(=O)C1CCCCC1)c1ccco1	-0.7	6.1	1.6	-4.7	-4.2	-0.9
COCCN(CC(=O)Nc1cccc(C)c1C)C(=O)c1cc2c(s1)CCC2	5.4	9.2	9.4	13.7	61.1*	39.3
COc1ccccc1C(=O)NC(=Nc1nc2ccccc2o1)NC(=O)c1ccccc1OC	1.4	-2.7	67.0*!	-0.6	-6.7	0.2
O=c1cc(-c2c(O)c3ccccc3n(Cc3ccccc3)c2=O)[nH][nH]1	2.4	7.1	2.4	55.6*	-11.8	12.6
COC(=O)C(=O)C1CCc2c(Cl)cc(OC)c(OC)c2C1=O (stereo unspecified)	2.9	3.2	-3.3	78.5*	-0.3	-10.4
CCN(CC(=O)Nc1ccc(NC(C)=O)cc1)C(=O)C1CCCN(C(=O)c2ccc(Cl)cc2)C1 (stereo unspecified)	-3.6	-0.7	2.5	2.1	17.4	8.3
Oc1ccc(/C=N/N(c2ccccc2)c2ccccc2)cc1O	6.1	0.1	4.3	13.7	-8.3	-19.2
O=C(Oc1ccc([N+](=O)[O-])cc1)C1CC(=O)N(c2ccc3c(c2)OCCO3)C1 (stereo unspecified)	3.8	-1.3	-1.8	32.5	69.4*	23.1
Cc1cccc(-n2nc3c(c2NC(=O)c2ccco2)CS(=O)C3)c1C (stereo unspecified)	-2.4	-4.5	5.2	1.0	-10.6	2.8
CCOc1ccc(CCNC(=O)CCS(=O)(=O)c2ccc(OC)cc2)cc1OCC	-0.4	-1.3	0.3	38.5*	17.0	11.7
CSc1cccc(NC(=S)NC(=O)CCc2ccccc2)c1	3.4	4.2	38.3*	-0.4	-20.2	-1.3
O=C(/C=C/c1ccco1)NCC(=O)N/N=C/c1ccc(Cl)cc1	-1.4	-0.3	-14.1	2.0	0.7	0.8
Cc1ccsc1/C=N/NC(=O)CO	-0.7	2.2	-6.0	·	0.7	0.1
Cc1nc2cc(-c3ccsc3-n3c(C)ccc3C)[nH]n2c(=O)c1Cl	49.7	-1.5	41.4*	·	24.7	44.5
COc1ccc(/C=C(/NC(=O)c2ccc(C)cc2)C(=O)NCc2ccncc2)cc1	-1.6	-1.6	-4.1	3.8	-6.2	3.8
SMILES	LMPTP inh	STEP block	SUMO1 PPI mod	CASP6 VEID inh	Scp-1 inhibitor	DNMT1 inh
O=C(N/N=C/c1ccc([N+](=O)[O-])o1)c1ccccc1NS(=O)(=O)c1cccs1	0.6	-0.4	-16.1	39.6*	8.9	1.4
CC(=O)Oc1ccccc1N(C(C)=O)S(=O)(=O)c1ccc(C)cc1	-1.9	1.6	0.0	2.0	-1.1	1.0
CCOC(=O)c1oc2cc(O)ccc2c(=O)c1-c1ccccc1OC	-1.1	1.6	-4.1	·	-7.9	-2.4
O=C(Cc1cccnc1)N1CC2(C1)[C@H](c1ccccc1)[C@@H](CO)N2C(=O)C1CCCC1	·	·	·	-0.6	·	·
COc1ccc(CNc2nc(NCc3ccc(OC)cc3)c3[nH]cnc3n2)cc1	77.5*	-1.1	2.6	-0.6	12.2	3.8
Brc1ccc2[nH]ncc2c1	-0.9	0.7	0.9	·	-3.7	0.5
CCC[C@@H](CN1CCC[C@H]1CN1C(N)=NC[C@@H]1Cc1ccccc1)N1C[C@@H](Cc2ccccc2)N(CCc2ccc(Cl)c(Cl)c2)C1=N	37.9	4.9	-104.9	44.7*	10.3	-3.2
CC12CCC3C(C1)C(C(=O)O2)C(=O)OC3(C)C (stereo unspecified)	-1.0	-2.5	-5.3	-0.8	·	-2.5
Cc1ccc(C)c(N2N=C(C(=O)Nc3ccc(S(=O)(=O)N4CCCC4)cc3)CCC2=O)c1	-0.4	2.2	-3.4	0.3	-2.7	-7.2
O=C1Nc2ccccc2/C1=N\N=C\c1ccc(O)c(O)c1	11.6	8.0	-15.7	35.8*	5.8	-7.4
Cc1ccc(-n2nnnc2SCC(=O)Nc2ccc3c(c2)COC3=O)cc1C	2.9	0.3	40.2*	·	-6.1	42.0
COc1ccc(C(=O)OCC(=O)Nc2sccc2C(N)=O)cc1OC	2.1	-3.2	6.7	1.3	-10.6	-3.1
O=C(C[C@H]1C[C@H]2c3cc(NC(=O)C4CCOCC4)ccc3O[C@H]2[C@H](CO)O1)NCc1ccc(Oc2ccccc2)cc1	·	·	·	0.2	·	·
Cc1cccn2c(=O)c(C=C(C#N)C#N)c(N3CCN(C)CC3)nc12	0.0	-3.4	-28.5	-1.7	-2.4	-1.2
NC(=S)C(c1ccccc1)c1ncc(C(F)(F)F)cc1Cl (stereo unspecified)	0.5	-2.0	4.5	1.3	-0.9	0.5
COC(CNC(=O)c1ccc2c3c(onc13)-c1ccccc1C2=O)OC	7.1	8.2	-14.8	49.8*	2.3	-28.3
CCOC(=O)C(=O)N/N=C/c1ccco1	28.5	30.1	3.7	35.7*	25.7	30.8
Oc1ccc(CCNc2c3ccccc3nc3ccccc23)cc1O	46.9*	2.3	-13.9	14.6	-9.6	78.6*
O=C(O)CP(=O)(c1ccccc1)c1ccccc1	-0.4	-4.2	46.5*	·	-11.2	0.6
Oc1cc(Nc2cccnc2)cc2cccnc12	15.8	3.9	-20.9	36.2*	-8.6	-1.9

Screens as filed in PubChem BioAssay.
